As a reminder, the IC50 is the concentration at which inhibition is half-maximal. The inhibition is how much of the control response was suppressed.

The structures appear in SMILES notation. Where a SMILES comes first, the peptide text is derived from it. Bridges are numbered along the chain shown (N, C = ends). Where only a bound is given, the exact number is not on record here.

Results on one compound are retold here after ChEMBL document CHEMBL4811225 (J Med Chem, 2021).

The target in test [1] is Nicotinic acetylcholine receptor alpha6/alpha3/beta2/beta3 (Rattus norvegicus, UniProt P04757+P12390+P12391+P43143). The test is classed as cell-based, Oocyte.
In test [2] the target is Neuronal acetylcholine receptor; alpha3/beta2 (Homo sapiens, UniProt P17787+P32297). The experiment in a line: Inhibition of human alpha3beta2 nAChR expressed in Xenopus laevis oocytes assessed as inhibition of acetylcholine-induced current response at 10 uM by two-electrode voltage-clamp method relative to control. Format: cell-based. The settings on record: Oocyte. The method in brief:
(§1)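 Oocytes (stage IV–V) injected with equal-ratio cRNAs of cloned subunits; TEVC 1–5 days post-injection. ACh 100 μM for β2-containing and α9α10 subtypes, 1 s pulses every 60 s. Peptide 10 μM in 5 min static bath; response normalized to ACh response after 5 min control-saline bath; mean ± SD, n = 4.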
On the technique in general: Two-electrode voltage clamp holds a large cell at a set potential and records current.

Test [3] addresses Neuronal acetylcholine receptor; alpha4/beta2 (Rattus norvegicus) (UniProt P09483+P12390). The experiment in a line: Inhibition of rat alpha4beta2 nAChR expressed in Xenopus laevis oocytes assessed as inhibition of acetylcholine-induced current response at 10 uM by two-electrode voltage-clamp method relative to control. The test is classed as cell-based. The settings on record: Oocyte. The method in brief: as §1

The species named for test [4] is Homo sapiens. The experiment in a line: Selectivity ratio of IC50 for human alpha4beta2 nAChR to IC50 for human alpha6/alpha3beta4 nAChR. The method in brief:
(§2)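 Ratio of each subtype's IC50, from TEVC inhibition of ACh-evoked currents in X. laevis oocytes, to the IC50 at the same species' α6/α3β4 nAChR; IC50 values with 95% CI, n = number of oocytes.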

Test [5] addresses Neuronal acetylcholine receptor; alpha9/alpha10 (Homo sapiens, UniProt Q9GZZ6+Q9UGM1). The experiment in a line: Inhibition of human alpha9alpha10 nAChR expressed in Xenopus laevis oocytes assessed as inhibition of acetylcholine-induced current response by two-electrode voltage-clamp method. Format: cell-based, Oocyte. The method in brief:
(§3)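 Two-electrode voltage clamp of stage IV–V oocytes 1–5 days after equal-ratio cRNA injection; ACh 100 μM (β2-containing subtypes, α9α10), 1 s every 60 s in frog saline. Peptide perfused up to 1 μM, responses normalized to mean of three control responses; above 1 μM, 5 min static bath. IC50 with 95% CI; n = oocytes.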

Test [6] deals with Neuronal acetylcholine receptor; alpha3/beta2 (Rattus norvegicus) (UniProt P04757+P12390). The experiment in a line: Inhibition of rat alpha3beta2 nAChR expressed in Xenopus laevis oocytes assessed as inhibition of acetylcholine-induced current response at 10 uM by two-electrode voltage-clamp method relative to control. The test is classed as cell-based. The settings on record: Oocyte. The method in brief: as §1

The target in test [7] is Neuronal acetylcholine receptor; alpha3/beta2 (Rattus norvegicus, UniProt P04757+P12390). Format: cell-based, Oocyte.
The species named for test [8] is Rattus norvegicus. The experiment in a line: Selectivity ratio of IC50 for rat alpha4beta2 nAChR to IC50 for rat alpha6/alpha3beta4 nAChR. A digest of the protocol:
as §2

The target in test [9] is Neuronal acetylcholine receptor; alpha4/beta2 (Rattus norvegicus, UniProt P09483+P12390). Format: cell-based, Oocyte.
For test [10], the target named is T1, Neuronal acetylcholine receptor subunit alpha-7 (Homo sapiens, UniProt P36544). The experiment in a line: Inhibition of human alpha7 nAChR expressed in Xenopus laevis oocytes assessed as inhibition of acetylcholine-induced current response at 10 uM by two-electrode voltage-clamp method relative to control. The test is classed as cell-based. Particulars: Oocyte. The method in brief:
(§4)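 Stage IV–V X. laevis oocytes expressing equal-ratio cRNAs of α2β4, α3β4, α4β4 or α7 subunits; TEVC 1–5 days after injection. ACh 300 μM, 1 s at 60 s intervals. 10 μM peptide as 5 min static bath, normalized to ACh response after 5 min bath of control saline; mean ± SD, n = 4.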

Test [11] is described as follows: Inhibition of human alpha4beta4 nAChR expressed in Xenopus laevis oocytes assessed as inhibition of acetylcholine-induced current response by two-electrode voltage-clamp method. The test is classed as cell-based. Particulars: Oocyte. A digest of the protocol: (§5)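 TEVC on stage IV–V oocytes 1–5 days after equal-ratio cRNA injection (α2β4, α3β4, α4β4, α7). ACh 300 μM, 1 s pulses at 60 s intervals under frog saline perfusion. Peptide perfused to 1 μM, normalized to average of three control responses; higher concentrations by 5 min static bath. IC50 with 95% CI, n oocytes.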

In test [12] the target is Nicotinic acetylcholine receptor alpha6/alpha3/beta4 (Homo sapiens, UniProt P30926+P32297+Q15825). Format: cell-based, Oocyte.
Test [13] is filed under the species Rattus norvegicus. Put plainly: Selectivity ratio of IC50 for rat alpha3beta4 nAChR to IC50 for rat alpha6/alpha3beta4 nAChR. A digest of the protocol:
as §2

The species entered for test [14] is Homo sapiens. Put plainly: Selectivity ratio of IC50 for human alpha3beta2 nAChR to IC50 for human alpha6/alpha3beta4 nAChR. The method in brief:
as §2

The target of test [15] is Neuronal acetylcholine receptor subunit alpha-7 (Rattus norvegicus) (UniProt Q05941). The experiment in a line: Inhibition of rat alpha7 nAChR expressed in Xenopus laevis oocytes assessed as inhibition of acetylcholine-induced current response at 10 uM by two-electrode voltage-clamp method relative to control. Format: cell-based. Particulars: Oocyte. A digest of the protocol: as §4

The species entered for test [16] is Homo sapiens. The experiment in a line: Selectivity ratio of IC50 for human alpha7 nAChR to IC50 for human alpha6/alpha3beta4 nAChR. A digest of the protocol:
as §2

The target of test [17] is Neuronal acetylcholine receptor; alpha3/alpha6/beta2/beta3 (Homo sapiens, UniProt P17787+P32297+Q05901+Q15825). The experiment in a line: Inhibition of human alpha6/alpha3beta2beta3 nAChR expressed in Xenopus laevis oocytes assessed as inhibition of acetylcholine-induced current response by two-electrode voltage-clamp method. The test is classed as cell-based, Oocyte. The method in brief:
as §3

For test [18], the target named is Neuronal acetylcholine receptor; alpha2/beta2 (Homo sapiens, UniProt P17787+Q15822). Put plainly: Inhibition of human alpha2beta2 nAChR expressed in Xenopus laevis oocytes assessed as inhibition of acetylcholine-induced current response at 10 uM by two-electrode voltage-clamp method relative to control. Format: cell-based. The settings on record: Oocyte. The method in brief:
as §1

The target in test [19] is Neuronal acetylcholine receptor; alpha4/beta4 (Rattus norvegicus) (UniProt P09483+P12392). The experiment in a line: Inhibition of rat alpha4beta4 nAChR expressed in Xenopus laevis oocytes assessed as inhibition of acetylcholine-induced current response at 10 uM by two-electrode voltage-clamp method relative to control. The test is classed as cell-based. Particulars: Oocyte. A digest of the protocol:
as §4

Test [20] deals with T1, Neuronal acetylcholine receptor subunit alpha-7. Put plainly: Inhibition of human alpha7 nAChR expressed in Xenopus laevis oocytes assessed as inhibition of acetylcholine-induced current response by two-electrode voltage-clamp method. Format: cell-based, Oocyte. The method in brief:
as §5

The target in test [21] is Neuronal acetylcholine receptor; alpha2/beta4 (Rattus norvegicus, UniProt P12389+P12392). Put plainly: Inhibition of rat alpha2beta4 nAChR expressed in Xenopus laevis oocytes assessed as inhibition of acetylcholine-induced current response by two-electrode voltage-clamp method. Format: cell-based, Oocyte. The method in brief:
as §5

Test [22] deals with Nicotinic acetylcholine receptor alpha-1/beta-1/delta/epsilon (Homo sapiens) (UniProt P02708+P11230+Q07001+Q04844). The experiment in a line: Inhibition of human alpha1beta1deltaepsilon nAChR expressed in Xenopus laevis oocytes assessed as inhibition of acetylcholine-induced current response at 10 uM by two-electrode voltage-clamp method relative to control. Format: cell-based. The settings on record: Oocyte. A digest of the protocol: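 Human α1, β1, δ and ε cDNAs injected in equal ratios into the nucleus of stage IV–V X. laevis oocytes; TEVC 1–5 days later. ACh 100 μM, 1 s pulses at 60 s intervals. Peptide 10 μM applied as 5 min static bath; response normalized to ACh response after 5 min bath of control saline; mean ± SD, n = 4.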

T1 sequence (P36544 whole entry): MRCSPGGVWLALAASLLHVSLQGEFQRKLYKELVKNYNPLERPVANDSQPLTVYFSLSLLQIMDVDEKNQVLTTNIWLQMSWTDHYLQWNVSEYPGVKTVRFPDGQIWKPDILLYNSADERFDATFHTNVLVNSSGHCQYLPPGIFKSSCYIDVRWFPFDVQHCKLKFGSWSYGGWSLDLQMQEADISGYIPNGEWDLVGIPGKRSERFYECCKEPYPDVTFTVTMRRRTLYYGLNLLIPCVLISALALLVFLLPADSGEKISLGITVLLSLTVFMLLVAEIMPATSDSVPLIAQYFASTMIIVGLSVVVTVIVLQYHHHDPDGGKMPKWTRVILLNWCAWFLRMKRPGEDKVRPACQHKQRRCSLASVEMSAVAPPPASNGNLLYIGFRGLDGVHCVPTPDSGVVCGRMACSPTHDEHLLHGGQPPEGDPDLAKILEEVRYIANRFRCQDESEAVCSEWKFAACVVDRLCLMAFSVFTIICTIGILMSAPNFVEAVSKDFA
Chain of Nicotinic acetylcholine receptor alpha6/alpha3/beta2/beta3 (P04757 whole entry): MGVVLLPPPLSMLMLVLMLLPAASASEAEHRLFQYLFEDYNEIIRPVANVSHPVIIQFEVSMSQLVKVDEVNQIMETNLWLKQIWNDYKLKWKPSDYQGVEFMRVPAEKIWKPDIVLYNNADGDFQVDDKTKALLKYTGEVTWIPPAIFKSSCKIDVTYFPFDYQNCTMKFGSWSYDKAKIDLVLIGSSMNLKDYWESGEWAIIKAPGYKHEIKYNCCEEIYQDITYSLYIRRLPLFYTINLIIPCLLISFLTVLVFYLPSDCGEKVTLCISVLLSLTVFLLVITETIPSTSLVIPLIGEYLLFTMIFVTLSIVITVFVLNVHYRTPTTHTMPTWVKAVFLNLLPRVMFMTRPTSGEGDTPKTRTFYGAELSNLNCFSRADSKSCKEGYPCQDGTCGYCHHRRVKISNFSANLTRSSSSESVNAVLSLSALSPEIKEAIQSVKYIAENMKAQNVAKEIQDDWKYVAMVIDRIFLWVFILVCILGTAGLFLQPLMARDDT
Chain of Nicotinic acetylcholine receptor alpha6/alpha3/beta2/beta3 (P12390 whole entry): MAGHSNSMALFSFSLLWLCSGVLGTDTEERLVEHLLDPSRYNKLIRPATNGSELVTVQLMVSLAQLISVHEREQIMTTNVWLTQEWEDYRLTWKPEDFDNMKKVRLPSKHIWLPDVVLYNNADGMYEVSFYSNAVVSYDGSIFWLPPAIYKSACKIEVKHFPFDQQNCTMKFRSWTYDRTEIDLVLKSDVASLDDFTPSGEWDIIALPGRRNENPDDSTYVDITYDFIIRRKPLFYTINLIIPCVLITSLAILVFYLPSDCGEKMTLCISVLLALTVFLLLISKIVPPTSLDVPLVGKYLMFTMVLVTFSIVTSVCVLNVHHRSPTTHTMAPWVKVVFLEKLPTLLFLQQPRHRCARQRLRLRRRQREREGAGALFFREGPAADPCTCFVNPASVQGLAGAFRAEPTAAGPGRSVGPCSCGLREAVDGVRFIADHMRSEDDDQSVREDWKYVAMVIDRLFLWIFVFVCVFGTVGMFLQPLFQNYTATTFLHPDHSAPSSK
Chain of Nicotinic acetylcholine receptor alpha6/alpha3/beta2/beta3 (P12391 whole entry): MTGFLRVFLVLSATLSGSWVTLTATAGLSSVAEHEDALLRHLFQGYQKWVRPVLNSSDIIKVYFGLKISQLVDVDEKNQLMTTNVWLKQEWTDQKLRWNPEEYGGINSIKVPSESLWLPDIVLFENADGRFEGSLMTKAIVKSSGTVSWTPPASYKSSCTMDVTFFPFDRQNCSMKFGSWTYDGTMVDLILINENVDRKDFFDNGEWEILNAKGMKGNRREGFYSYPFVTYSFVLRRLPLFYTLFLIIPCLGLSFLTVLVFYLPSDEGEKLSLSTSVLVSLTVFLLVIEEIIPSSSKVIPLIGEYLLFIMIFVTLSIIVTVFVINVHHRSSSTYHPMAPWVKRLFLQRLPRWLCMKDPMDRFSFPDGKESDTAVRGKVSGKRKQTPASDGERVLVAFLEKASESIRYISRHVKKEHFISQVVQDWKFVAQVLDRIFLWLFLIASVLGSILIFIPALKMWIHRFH
Chain of Nicotinic acetylcholine receptor alpha6/alpha3/beta2/beta3 (P43143 whole entry): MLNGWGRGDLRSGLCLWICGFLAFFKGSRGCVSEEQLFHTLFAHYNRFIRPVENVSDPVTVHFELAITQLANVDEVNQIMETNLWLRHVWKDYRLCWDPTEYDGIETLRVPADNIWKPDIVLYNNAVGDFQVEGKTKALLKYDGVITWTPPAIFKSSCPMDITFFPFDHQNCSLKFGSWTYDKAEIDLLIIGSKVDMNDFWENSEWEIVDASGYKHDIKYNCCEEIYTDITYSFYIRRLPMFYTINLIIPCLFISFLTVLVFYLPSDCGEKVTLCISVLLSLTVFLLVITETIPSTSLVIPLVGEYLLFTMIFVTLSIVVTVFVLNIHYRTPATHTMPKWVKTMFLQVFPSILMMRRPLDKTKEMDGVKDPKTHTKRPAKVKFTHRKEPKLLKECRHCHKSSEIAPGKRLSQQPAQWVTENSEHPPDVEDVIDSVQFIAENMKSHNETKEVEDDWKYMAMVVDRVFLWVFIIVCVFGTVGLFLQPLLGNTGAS
Chain of Neuronal acetylcholine receptor; alpha3/beta2 (Rattus norvegicus, UniProt P04757+P12390) (P04757 whole entry): as the sequence (P04757 whole entry) above
Chain of Neuronal acetylcholine receptor; alpha3/beta2 (Rattus norvegicus, UniProt P04757+P12390) (P12390 whole entry): as the sequence (P12390 whole entry) above
Chain of Nicotinic acetylcholine receptor alpha6/alpha3/beta4 (P30926 whole entry): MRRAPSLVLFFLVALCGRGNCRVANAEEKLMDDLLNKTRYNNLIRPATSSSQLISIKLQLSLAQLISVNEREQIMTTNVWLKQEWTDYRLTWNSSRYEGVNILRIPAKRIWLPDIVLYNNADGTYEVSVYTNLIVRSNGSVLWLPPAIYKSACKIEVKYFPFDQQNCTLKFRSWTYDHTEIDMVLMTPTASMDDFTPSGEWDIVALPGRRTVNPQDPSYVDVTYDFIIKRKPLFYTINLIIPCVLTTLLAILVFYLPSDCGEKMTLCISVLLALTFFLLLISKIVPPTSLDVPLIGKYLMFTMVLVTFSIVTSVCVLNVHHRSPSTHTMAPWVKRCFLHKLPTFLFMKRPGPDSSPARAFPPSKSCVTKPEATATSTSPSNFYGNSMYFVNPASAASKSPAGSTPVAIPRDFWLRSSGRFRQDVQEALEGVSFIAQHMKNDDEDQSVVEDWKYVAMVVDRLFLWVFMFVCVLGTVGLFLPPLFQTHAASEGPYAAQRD
Chain of Nicotinic acetylcholine receptor alpha6/alpha3/beta4 (P32297 whole entry): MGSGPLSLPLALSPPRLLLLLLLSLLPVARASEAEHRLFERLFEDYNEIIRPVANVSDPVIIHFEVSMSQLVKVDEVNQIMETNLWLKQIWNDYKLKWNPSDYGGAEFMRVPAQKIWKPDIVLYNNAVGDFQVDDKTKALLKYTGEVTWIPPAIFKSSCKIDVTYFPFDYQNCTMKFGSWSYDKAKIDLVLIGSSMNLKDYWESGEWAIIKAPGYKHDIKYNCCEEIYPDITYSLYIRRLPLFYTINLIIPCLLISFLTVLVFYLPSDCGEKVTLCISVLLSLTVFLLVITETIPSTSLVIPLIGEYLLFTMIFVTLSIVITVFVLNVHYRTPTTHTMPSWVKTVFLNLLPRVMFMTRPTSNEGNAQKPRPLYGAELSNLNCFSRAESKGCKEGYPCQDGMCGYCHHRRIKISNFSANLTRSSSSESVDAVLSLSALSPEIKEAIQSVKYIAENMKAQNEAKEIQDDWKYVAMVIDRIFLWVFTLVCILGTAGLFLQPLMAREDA
Chain of Nicotinic acetylcholine receptor alpha6/alpha3/beta4 (Q15825 whole entry): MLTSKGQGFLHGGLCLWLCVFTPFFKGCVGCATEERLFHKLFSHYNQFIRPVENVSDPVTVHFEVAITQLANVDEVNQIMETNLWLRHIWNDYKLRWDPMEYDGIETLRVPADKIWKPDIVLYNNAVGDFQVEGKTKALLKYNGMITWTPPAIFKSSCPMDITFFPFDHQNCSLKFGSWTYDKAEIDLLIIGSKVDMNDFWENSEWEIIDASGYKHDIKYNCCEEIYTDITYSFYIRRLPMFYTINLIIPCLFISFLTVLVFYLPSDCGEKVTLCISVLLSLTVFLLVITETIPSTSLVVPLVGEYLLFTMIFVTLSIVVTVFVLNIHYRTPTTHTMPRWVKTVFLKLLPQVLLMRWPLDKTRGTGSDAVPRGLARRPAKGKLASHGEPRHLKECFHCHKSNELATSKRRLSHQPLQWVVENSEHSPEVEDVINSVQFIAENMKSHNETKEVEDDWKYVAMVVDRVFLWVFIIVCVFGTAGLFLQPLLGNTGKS
Chain of Neuronal acetylcholine receptor; alpha4/beta2 (P09483 whole entry): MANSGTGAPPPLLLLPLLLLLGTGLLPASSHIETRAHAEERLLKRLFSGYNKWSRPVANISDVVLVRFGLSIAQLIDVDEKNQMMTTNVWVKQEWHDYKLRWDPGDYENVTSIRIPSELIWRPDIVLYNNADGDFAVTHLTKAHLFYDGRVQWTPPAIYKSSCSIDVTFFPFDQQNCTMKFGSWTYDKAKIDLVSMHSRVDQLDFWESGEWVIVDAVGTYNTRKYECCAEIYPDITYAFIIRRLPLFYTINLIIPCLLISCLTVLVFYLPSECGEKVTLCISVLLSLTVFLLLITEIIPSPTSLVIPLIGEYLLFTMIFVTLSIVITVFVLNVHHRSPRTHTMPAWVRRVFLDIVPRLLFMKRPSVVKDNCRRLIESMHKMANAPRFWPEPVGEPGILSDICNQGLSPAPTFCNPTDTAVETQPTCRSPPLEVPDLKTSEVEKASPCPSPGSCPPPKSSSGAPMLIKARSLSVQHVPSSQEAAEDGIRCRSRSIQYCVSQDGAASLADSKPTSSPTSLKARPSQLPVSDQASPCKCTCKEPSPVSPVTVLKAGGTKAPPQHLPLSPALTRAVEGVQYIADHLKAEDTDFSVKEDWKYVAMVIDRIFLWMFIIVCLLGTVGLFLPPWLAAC
Chain of Neuronal acetylcholine receptor; alpha4/beta2 (P12390 whole entry): as the sequence (P12390 whole entry) above

With `CC[C@H](C)[C@@H]1NC(=O)[C@H](CCC(=O)O)NC(=O)[C@@H]2CCCN2C(=O)[C@H](Cc2cnc[nH]2)NC(=O)[C@H](CC(N)=O)NC(=O)[C@H](C(C)C)NC(=O)[C@H](CC(N)=O)NC(=O)[C@@H]2CSSC[C@H](NC(=O)CN)C(=O)N[C@@H](CSSC[C@@H](C(N)=O)NC1=O)C(=O)N[C@@H](CO)C(=O)N[C@@H](Cc1cnc[nH]1)C(=O)N1CCC[C@H]1C(=O)N[C@@H](C(C)C)C(=O)N2` (H-GCCSHPVCNVNHPEIC-NH2; disulfide 2-8, 3-16), the half-maximal inhibitory concentration (IC50) in [1] was 0.111 µM; in test [5], more than 10 µM; in test [7] it was more than 10 µM; in test [9], more than 10 µM; in [11] it was 4.01 µM; in test [12], 0.0002 µM. The IC50 in [17] was 0.135 µM; in [20], more than 10 µM; in [21], more than 10 µM. The inhibition was found to be 76% in [2]; 81% in [3]; 94% in test [6]; 89% in test [10]; 82% in [15]; 95% in test [18]. Also, the inhibition is 81% in test [19] and 93% in [22]. For the same compound, the Ratio IC50 in the test listed under Homo sapiens [4] is more than 10000; in the test listed under Rattus norvegicus [8], more than 20000; in the test filed under Rattus norvegicus [13], 489; in the test listed under Homo sapiens [14], more than 50000; in the test listed under Homo sapiens [16] it was more than 50000.
